Results reported in paper PMC6544545 (Nature microbiology, 2018).

Tests used:
[1] = system: antibiotic-resistant E. coli strains; assay: Membrane integrity measurement; assay type: cell-based, Escherichia coli; settings: sensitive strains could not grow on medium with 6% bile acid
How it was run: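 Bile acid sensitivity came from the high-throughput screen in MS medium. About 103 bacteria/ml were pin-inoculated and grown 24 h at 30°C, 300 rpm, with OD600 read once. Resistant strains ran in 4 replicates and wild-type in 12 on the same plate, and growth arrest was scored per well. Strains unable to grow with 6% bile acid were grouped as sensitive.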

[2] = system: E. coli K12 wild-type and antibiotic-resistant strains; assay: Antibiotic-PGLA combination screen; assay type: cell-based, Escherichia coli; settings: Loewe additivity, EC90%
How it was run: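 E. coli K12 BW25113 wild-type and 21 strains adapted to one of 10 antibiotics were tested. Single agents ran as 1.6-fold 8-step dilutions spanning 10.5x below to 2.6x above each strain's MIC, plus dilution series at 7 antibiotic:peptide ratios (7:1 to 1:7). Wells received 5×10^4 cells from overnight culture, then 24 h at 30°C, 300 rpm, OD600. Expected (Loewe) and measured EC90% gave CIr per ratio; CI is the mean of the 7 CIr values.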

[3] = system: antibiotic-resistant bacteria; assay: Antibiotic MIC in the presence of subinhibitory PGLA; assay type: cell-based, Escherichia coli; settings: tetracycline (TET) resistant strain; ½ MIC PGLA (MIC against the wild-type)
How it was run: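 Each level was tested alone and alongside MIC determination of the antibiotic the strain was adapted to. Growth with peptide alone was scored as growth rate.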

wild-type E. coli = assay: Experimental evolution of resistance followed by MIC measurement; assay type: cell-based, Escherichia coli
E. coli mutant strains = assay: Relative MIC measurement of mutant and evolved strains; assay type: cell-based, Escherichia coli
CAP18-resistant bacteria = assay: Susceptibility of CAP18-resistant evolved bacteria to antibiotics; assay type: cell-based; settings: preliminary results
[4] = system: 60 antibiotic-resistant Escherichia coli strains; assay type: cell-based

## bile acid
[1]
  percentage of antibiotic-resistant strains more susceptible than the wild-type: 75%

## Peptide Glycine-Leucine Amide [PGLA]
[2]; E. coli K12 wild-type, 0.86<CI<1.14 no interaction
  interaction of PGLA with tetracycline (TET), wild-type strain: no interaction
[2]; TET3, CI≤0.86 synergism
  interaction of PGLA with tetracycline (TET), tetracycline-resistant strain TET3: strong synergism
[3]
  growth rate reduction by the peptide applied alone: 40%
wild-type E. coli; laboratory evolution, 160 generations
  evolution of resistance to the peptide: marginal
wild-type E. coli; laboratory-evolved lines
  cross-resistance between PGLA and ciprofloxacin or tetracycline in evolved lines: no substantial cross-resistance
E. coli mutant strains; marR mutation in E. coli BW25113 or E. coli ATCC 25922
  susceptibility of the marR single point mutant (marR*): collateral sensitivity

## rabbit 18-kDa cationic antimicrobial protein [CAP18]
CAP18-resistant bacteria
  consequence of evolving resistance to the peptide: collateral sensitivity to several conventional antibiotics

## O=C1CN(/N=C/c2ccc([N+](=O)[O-])o2)C(=O)N1 [nitrofurantoin]
E. coli mutant strains; ompC mutation inserted into wild-type E. coli
  effect of ompC loss-of function mutation on susceptibility: conferred resistance

## bactenecin 5 (RFRPPIRRPPIRPPFYPPFRPPIRPPIFPPIRPPFRPPLGPFP; Bactenecin-5; UniProt P19660 131-173, looked up) [BAC5]
[4]; tobramycin-resistant E. coli strains
  interaction of tobramycin-resistant strains with the peptide: cross-resistance rather than collateral sensitivity

## cecropin P1 [CP1]
[4]; 60 laboratory-evolved antibiotic-resistant E. coli strains
  collateral sensitivity of antibiotic-resistant strains towards the peptide: rarely show collateral sensitivity
